Data reported in ChEMBL document CHEMBL2412964, “Discovery of novel tetrahydro-pyrazolo [4,3-c] pyridines for the treatment of neuropathic pain: synthesis and neuropharmacology” (Eur J Med Chem, 2013).

What was measured:
[1] = test system: Mus musculus; experiment: Antinociceptive activity in Swiss albino mouse assessed as inhibition of formalin-induced flinching at 100 mg/kg administered 30 mins prior to test measured for 10 to 30 mins relative to control; type: functional
[2] = test system: Rattus norvegicus; experiment: Antinociceptive activity in Wistar rat chronic constriction injury model assessed as reversal of cold allodynia at 100 mg/kg, ip after 60 mins (reference value: 6.3 +/- 1.9%); type: functional; settings: route intraperitoneal
[3] = test system: Rattus norvegicus; experiment: Antinociceptive activity in Wistar rat partial sciatic nerve ligation model assessed as reversal of cold allodynia at 100 mg/kg, ip after 30 mins (reference value: 4.1 +/- 1.0%); type: functional; settings: route intraperitoneal
[4] = test system: Mus musculus; experiment: Antinociceptive activity in Swiss albino mouse assessed as inhibition of formalin-induced flinching at 100 mg/kg administered 30 mins prior to test measured up to 5 mins relative to control; type: functional
[5] = test system: Rattus norvegicus; experiment: Antinociceptive activity in Wistar rat chronic constriction injury model assessed as reversal of tactile allodynia at 100 mg/kg, ip after 30 mins (reference value: 3.4 +/- 0.8%); type: functional; settings: route intraperitoneal
[6] = test system: Rattus norvegicus; experiment: Antinociceptive activity in Wistar rat partial sciatic nerve ligation model assessed as reversal of cold allodynia at 100 mg/kg, ip after 60 mins (reference value: 2.5 +/- 0.3%); type: functional; settings: route intraperitoneal
[7] = test system: Mus musculus; experiment: Neurotoxicity in Swiss albino mouse assessed as minimal motor impairment at 300 mg/kg after 4 hrs by rotarod test; type: toxicity, organism-based; design: dose 300 mg/kg; settings: in vivo
How it was run: (§1)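 Swiss albino mice of either sex, 20-25 g, dosed at 30, 100 and 300 mg/kg, three per group. Minimal motor impairment scored by rotarod at 0.5 and 4.0 h after dosing. Reported value is the lowest dose giving impairment in half or more of the mice.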

[8] = test system: Rattus norvegicus; experiment: Antinociceptive activity in Wistar rat partial sciatic nerve ligation model assessed as reversal of spontaneous pain response at 100 mg/kg, ip after 30 mins (reference value: 3.2 +/- 0.3%); type: functional; settings: route intraperitoneal
[9] = test system: Rattus norvegicus; experiment: Antinociceptive activity in Wistar rat partial sciatic nerve ligation model assessed as reversal of spontaneous pain response at 100 mg/kg, ip after 60 mins (reference value: 2.9 +/- 0.3%); type: functional; settings: route intraperitoneal
[10] = test system: Rattus norvegicus; experiment: Antinociceptive activity in Wistar rat partial sciatic nerve ligation model assessed as reversal of tactile allodynia at 100 mg/kg, ip after 30 mins (reference value: 7.7 +/- 0.7%); type: functional; settings: route intraperitoneal
[11] = test system: Rattus norvegicus; experiment: Antinociceptive activity in Wistar rat chronic constriction injury model assessed as reversal of spontaneous pain response at 100 mg/kg, ip after 30 mins (reference value: 8.9 +/- 4.6%); type: functional; settings: route intraperitoneal
[12] = test system: Mus musculus; experiment: Antinociceptive activity in Swiss albino mouse assessed as inhibition of acetic acid-induced writhing at 100 mg/kg administered 30 mins prior to acetic acid-challenge measured for 30 mins relative to control; type: functional
How it was run: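 Swiss albino mice (20–25 g, either sex); writhing induced by i.p. 0.1 mL of 2.0% v/v acetic acid given half an hour after test compound dosing.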

[13] = test system: Rattus norvegicus; experiment: Antinociceptive activity in Wistar rat partial sciatic nerve ligation model assessed as reversal of mechanical allodynia at 100 mg/kg, ip after 120 mins (reference value: 2.9 +/- 0.3%); type: functional; settings: route intraperitoneal
[14] = test system: Mus musculus; experiment: Neurotoxicity in Swiss albino mouse assessed as minimal motor impairment at 300 mg/kg after 0.5 hrs by rotarod test; type: toxicity, organism-based; design: dose 300 mg/kg; settings: in vivo; how it was run: as §1
[15] = test system: Rattus norvegicus; experiment: Antinociceptive activity in Wistar rat partial sciatic nerve ligation model assessed as reversal of spontaneous pain response at 100 mg/kg, ip after 120 mins (reference value: 1.2 +/- 0.1%); type: functional; settings: route intraperitoneal
[16] = test system: Rattus norvegicus; experiment: Antinociceptive activity in Wistar rat chronic constriction injury model assessed as reversal of tactile allodynia at 100 mg/kg, ip after 60 mins (reference value: 1.3 +/- 0.3%); type: functional; settings: route intraperitoneal
[17] = test system: Rattus norvegicus; experiment: Antinociceptive activity in Wistar rat chronic constriction injury model assessed as reversal of tactile allodynia at 100 mg/kg, ip after 120 mins (reference value: 4.1 +/- 2.1%); type: functional; settings: route intraperitoneal
[18] = test system: Rattus norvegicus; experiment: Antinociceptive activity in Wistar rat chronic constriction injury model assessed as reversal of mechanical allodynia at 100 mg/kg, ip after 60 mins (reference value: 4.9 +/- 1.0%); type: functional; settings: route intraperitoneal
[19] = test system: Rattus norvegicus; experiment: Antinociceptive activity in Wistar rat partial sciatic nerve ligation model assessed as reversal of cold allodynia at 100 mg/kg, ip after 120 mins (reference value: 1.5 +/- 0.5%); type: functional; settings: route intraperitoneal
[20] = test system: Rattus norvegicus; experiment: Antinociceptive activity in Wistar rat partial sciatic nerve ligation model assessed as reversal of mechanical allodynia at 100 mg/kg, ip after 30 mins (reference value: 2.9 +/- 0.3%); type: functional; settings: route intraperitoneal
[21] = test system: Rattus norvegicus; experiment: Antinociceptive activity in Wistar rat partial sciatic nerve ligation model assessed as reversal of tactile allodynia at 100 mg/kg, ip after 60 mins (reference value: 12.5 +/- 1.2%); type: functional; settings: route intraperitoneal
[22] = test system: Rattus norvegicus; experiment: Antinociceptive activity in Wistar rat chronic constriction injury model assessed as reversal of spontaneous pain response at 100 mg/kg, ip after 60 mins (reference value: 4.6 +/- 0.6%); type: functional; settings: route intraperitoneal
[23] = test system: Rattus norvegicus; experiment: Antinociceptive activity in Wistar rat partial sciatic nerve ligation model assessed as reversal of tactile allodynia at 100 mg/kg, ip after 120 mins relative to control; type: functional; settings: route intraperitoneal
[24] = test system: Rattus norvegicus; experiment: Antinociceptive activity in Wistar rat chronic constriction injury model assessed as reversal of mechanical allodynia at 100 mg/kg, ip after 120 mins (reference value: 5.3 +/- 0.5%); type: functional; settings: route intraperitoneal
[25] = test system: Rattus norvegicus; experiment: Antinociceptive activity in Wistar rat chronic constriction injury model assessed as reversal of spontaneous pain response at 100 mg/kg, ip after 120 mins (reference value: 4.5 +/- 0.2%); type: functional; settings: route intraperitoneal
[26] = test system: Rattus norvegicus; experiment: Antinociceptive activity in Wistar rat chronic constriction injury model assessed as reversal of cold allodynia at 100 mg/kg, ip after 120 mins (reference value: 5.4 +/- 1.9%); type: functional; settings: route intraperitoneal
[27] = test system: Rattus norvegicus; experiment: Antinociceptive activity in Wistar rat partial sciatic nerve ligation model assessed as reversal of mechanical allodynia at 100 mg/kg, ip after 60 mins (reference value: 2.8 +/- 0.3%); type: functional; settings: route intraperitoneal
[28] = test system: Rattus norvegicus; experiment: Antinociceptive activity in Wistar rat chronic constriction injury model assessed as reversal of cold allodynia at 100 mg/kg, ip after 30 mins (reference value: 0.6 +/- 2.7%); type: functional; settings: route intraperitoneal
[29] = test system: Rattus norvegicus; experiment: Antinociceptive activity in Wistar rat chronic constriction injury model assessed as reversal of mechanical allodynia at 100 mg/kg, ip after 30 mins (reference value: 4.7 +/- 2.1%); type: functional; settings: route intraperitoneal

Row | Compound | Activity [2] | Activity [3] | Activity [5] | Activity [6] | Activity [8] | Activity [9] | Activity [10] | Activity [11] | Activity [13] | Activity [15] | Activity [16] | Activity [17] | Activity [18] | Activity [19] | Activity [20] | Activity [21] | Activity [22] | Activity [23] | Activity [24] | Activity [25] | other results
1 | CCN1CCc2c(c(C)nn2C(=O)Nc2c(C)cccc2C)C1 | 52.6% | 61.3% | 55% | 41.6% | 70.3% | 66.1% | 18.4% | 77.3% | 44.4% | 58.4% | 58% | 65.1% | 73.2% | 37.2% | 57.8% | 46.4% | 68.3% | 38.3% | 26.1% | 53.7% | inhibition in vivo at 100 mg/kg [1]: 78.9%; inhibition in vivo at 100 mg/kg [4]: 12.2%; Activity [7]: Non-toxic; inhibition in vivo at 100 mg/kg [12]: 60.5%; Activity [14]: Non-toxic; Activity [26]: 13.4%; Activity [27]: 69.4%; Activity [28]: 63.4%; Activity [29]: 67%
2 | CCN1CCc2c(c(C)nn2C(=O)Nc2cc(C)ccc2F)C1 | 21.2% | 13% | 6.6% | 16% | 57.6% | 26.6% | 20.2% | 15% | 18.2% | 17.3% | 9.9% | 13.7% | 42.9% | 7.9% | 44.8% | 15.1% | 11% | 3.5% | 14.3% | 51.8% | inhibition in vivo at 100 mg/kg [1]: 15%; inhibition in vivo at 100 mg/kg [4]: 5.2%; Activity [7]: Non-toxic; inhibition in vivo at 100 mg/kg [12]: 10.5%; Activity [14]: Non-toxic; Activity [26]: 2.8%; Activity [27]: 40.2%; Activity [28]: 15%; Activity [29]: 35.7%
3 | CCN1CCc2c(c(C)nn2C(=O)Nc2cccc(C(F)(F)F)c2)C1 | 13.7% | 30.2% | 4.41% | 15.7% | 20.7% | 10.2% | 69.7% | 13.3% | 10.6% | 13.8% | 11.8% | 11.8% | 20.5% | 20.9% | 15.6% | 11.1% | 15.2% | 11.1% | 21.8% | 12.5% | inhibition in vivo at 100 mg/kg [1]: 23.1%; inhibition in vivo at 100 mg/kg [4]: 4.4%; Activity [7]: Non-toxic; inhibition in vivo at 100 mg/kg [12]: 56.1%; Activity [14]: Non-toxic; Activity [26]: 7%; Activity [27]: 11.1%; Activity [28]: 12.1%; Activity [29]: 13.4%
4 | CCN1CCc2c(c(C(C)(C)C)nn2C(=O)Nc2cc(C)ccc2C)C1 | 10.1% | 12% | 4.5% | 12.7% | 4.9% | 14.4% | 36.4% | 21.1% | 14.3% | 13.6% | 9.7% | 44.7% | 18.2% | 9.5% | 14.3% | 16.7% | 19.8% | 4.5% | 9.1% | 12.4% | inhibition in vivo at 100 mg/kg [1]: 15.7%; inhibition in vivo at 100 mg/kg [4]: 0%; Activity [7]: Non-toxic; inhibition in vivo at 100 mg/kg [12]: 63.1%; Activity [14]: Non-toxic; Activity [26]: 40.5%; Activity [27]: 7.1%; Activity [28]: 17.9%; Activity [29]: 18.2%
5 | NCC1(CC(=O)O)CCCCC1 [GABAPENTIN] | 42.9% | 54.1% | 35.4% | 58.2% | 92.9% | 94.2% | 43.1% | 71.2% | 55.8% | 82.4% | 59.4% | 50.7% | 78.6% | 32.1% | 86.2% | 56.1% | 91.2% | 58.5% | 75.7% | 88.8% | Activity [26]: 35.6%; Activity [27]: 91.3%; Activity [28]: 58%; Activity [29]: 92.9%
